pIC50: −log10 of the molar value.
tested on: HeLa; assay: Cytostatic activity against human HeLa cells assessed as inhibition of cell proliferation after 72 hrs by coulter counting analysis; format: functional, cell-based; settings: Homo sapiens, HeLa, 72 h
Method in brief: (§1)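 Anti-proliferative screen in murine leukemia L1210, human T-lymphocyte CEM and human cervix carcinoma HeLa cultures. The value reported is the IC50, the concentration that inhibits cell proliferation by 50%.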

| Compound | pIC50 |
| --- | --- |
| CC(C)(C)NC(=O)C1(N(C(=O)[C@H](Cc2ccccc2)NC(=O)OCc2ccccc2)C2CC2)CCN(C(=O)OC(C)(C)C)CC1 | 3.83 |
| COC(=O)C[C@H](NC(=O)OCc1ccccc1)C(=O)N(C1CC1)C1(C(=O)NCc2ccccc2)CCN(Cc2ccccc2)CC1 | 5.33 |
| CCC(C)N(C(=O)[C@@H](N)CC(=O)OC)C1(C(=O)NCc2ccccc2)CCNCC1 (stereo partly specified) | < 3.60 |
| COC(=O)C[C@H](N)C(=O)N(Cc1ccccc1)C1(C(=O)NCc2ccccc2)CCN(Cc2ccccc2)CC1 | 4.00 |
| C=CCOC(=O)N1CCC(C(=O)NCc2ccccc2)(N(Cc2ccccc2)C(=O)[C@@H](N)Cc2ccccc2)CC1 | 4.20 |
| CC[C@@H](C)[C@H](NC(=O)OCc1ccccc1)C(=O)N(Cc1ccccc1)C1(C(=O)NCc2ccccc2)CCN(C(=O)OC(C)(C)C)CC1 | 4.96 |
| CCC(C)N(C(=O)[C@H](Cc1ccccc1)NC(=O)OC(C)(C)C)C1(C(=O)NCc2ccccc2)CCN(Cc2ccccc2)CC1 (stereo partly specified) | 4.62 |
| CCC(C)N(C(=O)[C@H](CC(=O)OC)NC(=O)OCc1ccccc1)C1(C(=O)NCc2ccccc2)CCN(Cc2ccccc2)CC1 (stereo partly specified) | 5.37 |
| CC(C)(C)NC(=O)C1(N(C(=O)[C@H](Cc2ccccc2)NC(=O)OCc2ccccc2)C2CC2)CCN(Cc2ccccc2)CC1 | 4.59 |
| CCC(C)N(C(=O)[C@@H](N)CC(=O)OC)C1(C(=O)NCc2ccccc2)CCN(Cc2ccccc2)CC1 (stereo partly specified) | < 3.60 |
| CCC(C)N(C(=O)[C@@H](N)Cc1ccccc1)C1(C(=O)NCc2ccccc2)CCN(Cc2ccccc2)CC1 (stereo partly specified) | 4.05 |

More lines, now with the values ahead:

| pIC50 | Compound |
| --- | --- |
| 4.62 | COC(=O)C[C@H](NC(=O)OC(C)(C)C)C(=O)NC1(C(=O)NCc2ccccc2)CCN(Cc2ccccc2)CC1 |
| 4.96 | COC(=O)C[C@H](NC(=O)OC(C)(C)C)C(=O)N(C)C1(C(=O)NCc2ccccc2)CCN(Cc2ccccc2)CC1 |
| 4.85 | COC(=O)C[C@H](NC(=O)OCc1ccccc1)C(=O)N(Cc1ccccc1)C1(C(=O)NCc2ccccc2)CCN(Cc2ccccc2)CC1 |
| 5.10 | COC(=O)C[C@H](NC(=O)OC(C)(C)C)C(=O)N(C1CC1)C1(C(=O)NCc2ccccc2)CCN(Cc2ccccc2)CC1 |
| 4.49 | COC(=O)C[C@H](NC(=O)OC(C)(C)C)C(=O)N(CC(=O)OC)C1(C(=O)NCc2ccccc2)CCN(Cc2ccccc2)CC1 |
| 3.64 | COC(=O)CNC(=O)C1(N(Cc2ccccc2)C(=O)[C@H](CC(=O)OC)NC(=O)OC(C)(C)C)CCN(Cc2ccccc2)CC1 |
| 4.89 | CC(C)(C)OC(=O)N[C@@H](Cc1ccccc1)C(=O)N(Cc1ccccc1)C1(C(=O)NCc2ccccc2)CCN(C(=O)OC(C)(C)C)CC1 |
| < 3.70 | CC(C)(C)OC(=O)N[C@@H](CC(=O)O)C(=O)N(Cc1ccccc1)C1(C(=O)NCc2ccccc2)CCN(Cc2ccccc2)CC1 |
| 4.17 | CN(C)C(=O)C[C@H](NC(=O)OC(C)(C)C)C(=O)N(Cc1ccccc1)C1(C(=O)NCc2ccccc2)CCN(Cc2ccccc2)CC1 |
| 4.68 | COC(=O)C[C@H](NC(=O)OC(C)(C)C)C(=O)N(Cc1ccccc1)C1(C(=O)NC2CCCCC2)CCN(Cc2ccccc2)CC1 |
| < 3.78 | COC(=O)C[C@H](NC(=O)OC(C)(C)C)C(=O)N(Cc1ccccc1)C1(C(=O)NCc2ccccc2)CCNCC1 |
| 4.70 | CC(C)(C)NC(=O)C1(N(C(=O)[C@H](Cc2ccccc2)NC(=O)OC(C)(C)C)C2CC2)CCN(Cc2ccccc2)CC1 |

tested on: L1210; assay: Cytostatic activity against mouse L1210 cells assessed as inhibition of cell proliferation after 48 hrs by coulter counting analysis; format: functional, cell-based; settings: Mus musculus, L1210, 48 h; method in brief: as §1

| Compound | pIC50 |
| --- | --- |
| CC(C)(C)NC(=O)C1(N(C(=O)[C@H](Cc2ccccc2)NC(=O)OCc2ccccc2)C2CC2)CCN(C(=O)OC(C)(C)C)CC1 | 4.77 |
| COC(=O)C[C@H](NC(=O)OCc1ccccc1)C(=O)N(C1CC1)C1(C(=O)NCc2ccccc2)CCN(Cc2ccccc2)CC1 | 5.28 |
| CCC(C)N(C(=O)[C@@H](N)CC(=O)OC)C1(C(=O)NCc2ccccc2)CCNCC1 (stereo partly specified) | < 3.60 |
| COC(=O)C[C@H](N)C(=O)N(Cc1ccccc1)C1(C(=O)NCc2ccccc2)CCN(Cc2ccccc2)CC1 | 4.05 |
| C=CCOC(=O)N1CCC(C(=O)NCc2ccccc2)(N(Cc2ccccc2)C(=O)[C@@H](N)Cc2ccccc2)CC1 | 4.31 |
| CC[C@@H](C)[C@H](NC(=O)OCc1ccccc1)C(=O)N(Cc1ccccc1)C1(C(=O)NCc2ccccc2)CCN(C(=O)OC(C)(C)C)CC1 | 5.29 |
| CCC(C)N(C(=O)[C@H](Cc1ccccc1)NC(=O)OC(C)(C)C)C1(C(=O)NCc2ccccc2)CCN(Cc2ccccc2)CC1 (stereo partly specified) | 5.38 |
| CCC(C)N(C(=O)[C@H](CC(=O)OC)NC(=O)OCc1ccccc1)C1(C(=O)NCc2ccccc2)CCN(Cc2ccccc2)CC1 (stereo partly specified) | 5.28 |
| CC(C)(C)NC(=O)C1(N(C(=O)[C@H](Cc2ccccc2)NC(=O)OCc2ccccc2)C2CC2)CCN(Cc2ccccc2)CC1 | 5.18 |
| CCC(C)N(C(=O)[C@@H](N)CC(=O)OC)C1(C(=O)NCc2ccccc2)CCN(Cc2ccccc2)CC1 (stereo partly specified) | 3.61 |
| CCC(C)N(C(=O)[C@@H](N)Cc1ccccc1)C1(C(=O)NCc2ccccc2)CCN(Cc2ccccc2)CC1 (stereo partly specified) | 4.09 |

Next, values leading:

| pIC50 | Compound |
| --- | --- |
| 4.64 | COC(=O)C[C@H](NC(=O)OC(C)(C)C)C(=O)NC1(C(=O)NCc2ccccc2)CCN(Cc2ccccc2)CC1 |
| 4.77 | COC(=O)C[C@H](NC(=O)OC(C)(C)C)C(=O)N(C)C1(C(=O)NCc2ccccc2)CCN(Cc2ccccc2)CC1 |
| 5.24 | COC(=O)C[C@H](NC(=O)OCc1ccccc1)C(=O)N(Cc1ccccc1)C1(C(=O)NCc2ccccc2)CCN(Cc2ccccc2)CC1 |
| 4.85 | COC(=O)C[C@H](NC(=O)OC(C)(C)C)C(=O)N(C1CC1)C1(C(=O)NCc2ccccc2)CCN(Cc2ccccc2)CC1 |
| 4.31 | COC(=O)C[C@H](NC(=O)OC(C)(C)C)C(=O)N(CC(=O)OC)C1(C(=O)NCc2ccccc2)CCN(Cc2ccccc2)CC1 |
| 3.91 | COC(=O)CNC(=O)C1(N(Cc2ccccc2)C(=O)[C@H](CC(=O)OC)NC(=O)OC(C)(C)C)CCN(Cc2ccccc2)CC1 |
| 5.30 | CC(C)(C)OC(=O)N[C@@H](Cc1ccccc1)C(=O)N(Cc1ccccc1)C1(C(=O)NCc2ccccc2)CCN(C(=O)OC(C)(C)C)CC1 |
| 3.79 | CC(C)(C)OC(=O)N[C@@H](CC(=O)O)C(=O)N(Cc1ccccc1)C1(C(=O)NCc2ccccc2)CCN(Cc2ccccc2)CC1 |
| 4.12 | CN(C)C(=O)C[C@H](NC(=O)OC(C)(C)C)C(=O)N(Cc1ccccc1)C1(C(=O)NCc2ccccc2)CCN(Cc2ccccc2)CC1 |
| 4.72 | COC(=O)C[C@H](NC(=O)OC(C)(C)C)C(=O)N(Cc1ccccc1)C1(C(=O)NC2CCCCC2)CCN(Cc2ccccc2)CC1 |
| < 3.70 | COC(=O)C[C@H](NC(=O)OC(C)(C)C)C(=O)N(Cc1ccccc1)C1(C(=O)NCc2ccccc2)CCNCC1 |
| 4.85 | CC(C)(C)NC(=O)C1(N(C(=O)[C@H](Cc2ccccc2)NC(=O)OC(C)(C)C)C2CC2)CCN(Cc2ccccc2)CC1 |

tested on: CCRF-CEM; assay: Cytostatic activity against human CEM cells assessed as inhibition of cell proliferation after 72 hrs by coulter counting analysis; format: functional, cell-based; settings: Homo sapiens, CCRF-CEM, 72 h; method in brief: as §1

| Compound | pIC50 |
| --- | --- |
| CC(C)(C)NC(=O)C1(N(C(=O)[C@H](Cc2ccccc2)NC(=O)OCc2ccccc2)C2CC2)CCN(C(=O)OC(C)(C)C)CC1 | 4.82 |
| COC(=O)C[C@H](NC(=O)OCc1ccccc1)C(=O)N(C1CC1)C1(C(=O)NCc2ccccc2)CCN(Cc2ccccc2)CC1 | 5.21 |
| CCC(C)N(C(=O)[C@@H](N)CC(=O)OC)C1(C(=O)NCc2ccccc2)CCNCC1 (stereo partly specified) | < 3.60 |
| COC(=O)C[C@H](N)C(=O)N(Cc1ccccc1)C1(C(=O)NCc2ccccc2)CCN(Cc2ccccc2)CC1 | 3.98 |
| C=CCOC(=O)N1CCC(C(=O)NCc2ccccc2)(N(Cc2ccccc2)C(=O)[C@@H](N)Cc2ccccc2)CC1 | 4.27 |
| CC[C@@H](C)[C@H](NC(=O)OCc1ccccc1)C(=O)N(Cc1ccccc1)C1(C(=O)NCc2ccccc2)CCN(C(=O)OC(C)(C)C)CC1 | 5.17 |
| CCC(C)N(C(=O)[C@H](Cc1ccccc1)NC(=O)OC(C)(C)C)C1(C(=O)NCc2ccccc2)CCN(Cc2ccccc2)CC1 (stereo partly specified) | 5.00 |
| CCC(C)N(C(=O)[C@H](CC(=O)OC)NC(=O)OCc1ccccc1)C1(C(=O)NCc2ccccc2)CCN(Cc2ccccc2)CC1 (stereo partly specified) | 5.35 |
| CC(C)(C)NC(=O)C1(N(C(=O)[C@H](Cc2ccccc2)NC(=O)OCc2ccccc2)C2CC2)CCN(Cc2ccccc2)CC1 | 5.22 |
| CCC(C)N(C(=O)[C@@H](N)CC(=O)OC)C1(C(=O)NCc2ccccc2)CCN(Cc2ccccc2)CC1 (stereo partly specified) | 3.62 |
| CCC(C)N(C(=O)[C@@H](N)Cc1ccccc1)C1(C(=O)NCc2ccccc2)CCN(Cc2ccccc2)CC1 (stereo partly specified) | 4.00 |

Now from value to molecule:

| pIC50 | Compound |
| --- | --- |
| 4.60 | COC(=O)C[C@H](NC(=O)OC(C)(C)C)C(=O)NC1(C(=O)NCc2ccccc2)CCN(Cc2ccccc2)CC1 |
| 4.70 | COC(=O)C[C@H](NC(=O)OC(C)(C)C)C(=O)N(C)C1(C(=O)NCc2ccccc2)CCN(Cc2ccccc2)CC1 |
| 5.35 | COC(=O)C[C@H](NC(=O)OCc1ccccc1)C(=O)N(Cc1ccccc1)C1(C(=O)NCc2ccccc2)CCN(Cc2ccccc2)CC1 |
| 5.17 | COC(=O)C[C@H](NC(=O)OC(C)(C)C)C(=O)N(C1CC1)C1(C(=O)NCc2ccccc2)CCN(Cc2ccccc2)CC1 |
| 4.34 | COC(=O)C[C@H](NC(=O)OC(C)(C)C)C(=O)N(CC(=O)OC)C1(C(=O)NCc2ccccc2)CCN(Cc2ccccc2)CC1 |
| 3.96 | COC(=O)CNC(=O)C1(N(Cc2ccccc2)C(=O)[C@H](CC(=O)OC)NC(=O)OC(C)(C)C)CCN(Cc2ccccc2)CC1 |
| 5.24 | CC(C)(C)OC(=O)N[C@@H](Cc1ccccc1)C(=O)N(Cc1ccccc1)C1(C(=O)NCc2ccccc2)CCN(C(=O)OC(C)(C)C)CC1 |
| < 3.70 | CC(C)(C)OC(=O)N[C@@H](CC(=O)O)C(=O)N(Cc1ccccc1)C1(C(=O)NCc2ccccc2)CCN(Cc2ccccc2)CC1 |
| 4.23 | CN(C)C(=O)C[C@H](NC(=O)OC(C)(C)C)C(=O)N(Cc1ccccc1)C1(C(=O)NCc2ccccc2)CCN(Cc2ccccc2)CC1 |
| 4.70 | COC(=O)C[C@H](NC(=O)OC(C)(C)C)C(=O)N(Cc1ccccc1)C1(C(=O)NC2CCCCC2)CCN(Cc2ccccc2)CC1 |
| 3.91 | COC(=O)C[C@H](NC(=O)OC(C)(C)C)C(=O)N(Cc1ccccc1)C1(C(=O)NCc2ccccc2)CCNCC1 |
| 4.72 | CC(C)(C)NC(=O)C1(N(C(=O)[C@H](Cc2ccccc2)NC(=O)OC(C)(C)C)C2CC2)CCN(Cc2ccccc2)CC1 |

tested on: CAKI-1; assay: Cytostatic activity against human Caki1 cells assessed as inhibition of cell proliferation after 96 hrs by coulter counting analysis; format: functional, cell-based; settings: CAKI-1, 96 h
Method in brief: (§2)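 Anti-proliferative testing extended to human kidney Caki-1 and human liver Huh-7 tumour cells. The value reported is the IC50, the concentration that inhibits tumour cell growth by 50%.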

| Compound | pIC50 |
| --- | --- |
| CCC(C)N(C(=O)[C@H](CC(=O)OC)NC(=O)OCc1ccccc1)C1(C(=O)NCc2ccccc2)CCN(Cc2ccccc2)CC1 (stereo partly specified) | 5.06 |

tested on: Huh-7; assay: Cytostatic activity against human HuH7 cells assessed as inhibition of cell proliferation after 96 hrs by coulter counting analysis; format: functional, cell-based; settings: Huh-7, 96 h; method in brief: as §2

| pIC50 | Compound |
| --- | --- |
| 5.19 | CCC(C)N(C(=O)[C@H](CC(=O)OC)NC(=O)OCc1ccccc1)C1(C(=O)NCc2ccccc2)CCN(Cc2ccccc2)CC1 (stereo partly specified) |

From ChEMBL document CHEMBL3286189, “Discovery and SAR studies of a novel class of cytotoxic 1,4-disubstituted piperidines via Ugi reaction” (Eur J Med Chem, 2014)
